In the RNAGym collection of RNA variant scans (doi:10.1126/science.aae0568) one finds yeast fitness data, which are given here for 38 variants.

Fewer inactive variants are shown than the library holds.

The chains are these.
B1: tRNA (parent)
chain: GUUCCGUUGGCGUAAUGGUAACGCGUCUCCCUCCUAAGGAGAAGACUGCGGGUUCGAGUCCCGUACGGAACG

In this data set the parent is B1. As to the kind of experiment: yeast fitness relative to wild type (ratio to wild type); higher = fitter; tRNA-Arg(CCU), competitive growth, 37 C, YPD. In short, it runs like this: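 Gene amplicons from the start population and from each of six end populations were read by 100-nucleotide paired-end sequencing. Those end populations came from pooled Saccharomyces cerevisiae strains carrying tRNA-Arg(CCU) gene variants at the native locus, competed in YPD at 37°C for 24 hours. Fitness relative to wild type was worked out from changes in genotype frequencies. Genotypes needed ≥ 100 starting reads, and estimates < 0.5 were set to 0.5.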
In the case of GUUCCGUUGACGUAAUGGUAACGGGUCUCCCUGCUAAGGAGAAGUCUGCGGGUUCGAGUCCCGUACGCAACG [G10A C24G C33G A45U G68C], the yeast fitness was at most 0.5.
Next, GUUCCGUUGGCGUAAUGGUAACGCGUCUCGCUCCUAAGGAGAAGACUGCGGCUUCGAGUCCCGUCCGGAACG [C30G G52C A65C]: at most 0.5.
As for GUUCCGUUGGUGUAAUGGUAACGCGUCUCCCUCCUAAGGAGGAGACUGCGUGUUCGUGUCCCGUACGGAACG [C11U A42G G51U A57U], the yeast fitness is at most 0.5.
For the variant GUUGCGUUGGCGUAGUGGUAACACGUCUCCCUCGUAAGGAGAAGACUGCGGGUUCGAGUCCCGUACAGAACG [C4G A15G G23A C34G G67A], the yeast fitness amounted to 0.556.
On to GUUCUGUUGGCGUAAUGGUAAGGCGUCUACCUCCUAAGGAGAAGUCUGCGGGUUCGACUCCCGUACGGAACG [C5U C22G C29A A45U G58C], for which the yeast fitness is at most 0.5.
As to GUUCCGUUGGCAUAAUGGUAACGCGUCUCCCUCCUAAGGAUAAGACUGCGGGUUCGAGUCCCGUACGGAACG [G12A G41U], the yeast fitness was 0.819.
Consider GUUCCGGUGGCGUAAUGGUAACGCGUUUCCCUCCUAAGGAGAAGACUGCGGGUUCGAGUCCCGUACGGAACG [U7G C27U], for which the yeast fitness was found to be 0.792.
As to GUUCUGUUGGCGUAAUGGUAACGCGUCUCCCUCCUAAGGAGAAGACUGCGGGUUAGAGUCCCGUACGGAACG [C5U C55A], the yeast fitness was 0.668.
Turning to GUUCCGUUGCCGUAAUGGUAACGCGUUUCCCUCCUAAGGUGAAGUCUACGGGUUCGAGUCCCGUACGGAACG [G10C C27U A40U A45U G48A], the yeast fitness was at most 0.5.
For the variant GUUCCGUUGGCGUAAUGGUAACGCGUCUCCCUCCUAAGGAGAAGACUCCGGGUUCGAGUCCCGUACGUAACG [G48C G68U], the yeast fitness was 0.771.
With GUUUCGUUGGCGUACUGGUAACGCGUCUCCCUCCUAAGGAGAAGACUGCGGGUUCGAGUCCCGUUCGGUACG [C4U A15C A65U A69U], the yeast fitness was at most 0.5.
Next, GCUCCGUUGGCGUAAUGGUACCGCGUCUCCCUCCUAAGGAGAAGACUGCGGGUUCGAGUCCCGUACGGAACG [U2C A21C]: 0.775; GUUCCGUUGGCGUAAUGGUAACGCGUCUCCCUCCUAAAGAGAAGACUGCGGGUCCGAGUCCCGUUCGGAACG [G38A U54C A65U]: 0.581.
As for GUUCCAUUGGCGUAAUGGUAACGCGUCUCGCUCCUAAGGAGAAGACUGCGGGUUGGAGUCCCGUACGGAACG [G6A C30G C55G], the yeast fitness is at most 0.5.
Take GUUCUGUUGGCGAAAUGGUAACGCGUCUCCCUCCUAAGGAGACGAGUGCGGGUUCGAGUCCCGUACGGAACG [C5U U13A A43C C46G]: the yeast fitness amounted to 0.627.
As for GUUCCGUUGGCGUAAUGGUAACCCGUCUCCCUCCUCAGGAGAAGACUGCGGGUUCGAGUCCCGUACGGAACG [G23C A36C], the yeast fitness is at most 0.5.
In the case of GUUCCGUUGGCGUAAUGGUAACGCGUUUCCCUCCUAGGGAGAAGACUGCGGGUUUGAGUCCCGUACGGAACG [C27U A37G C55U], the yeast fitness was at most 0.5.
Take GUUCCGUUGGCGUAAUGGUAACGCGUCUCCCCCCUAAGGUGAAGACUGCGGGUUGGAGUCCCGUACGGACCG [U32C A40U C55G A70C]: the yeast fitness was at most 0.5.
For GGUCCGUUGGCGUAAUGGUAACGAGUCUCCGUCCUAAGGAGAAGACUGCGGGUUCGAGUCCCGUACGGAACG [U2G C24A C31G], the yeast fitness is at most 0.5.
Regarding GGUCCGUUGGCGUAAUGGUUACGCGUCUACCUCCUAAGAAGAAGCCUGCGGGUUCGAGUCCCGUACGGAACG [U2G A20U C29A G39A A45C], the yeast fitness is 0.586.
For GUUCCGUUGGCGUAAUGGUAACCCGUCUGCCUCCUAAGGAGAAGACUGCGGGUUCGAGUCCCGUACUGCACG [G23C C29G G67U A69C], the yeast fitness was at most 0.5.
Consider GUUCCGUUGGCGUACUGGUAACGCGUCUUCCUCCUAAGCAGUAGACUGCUCGUUCGAGUCCCAUUCGGAACG [A15C C29U G39C A42U G50U G51C G63A A65U], for which the yeast fitness was at most 0.5.
Next, GUUCCGUUGGCGUAAUGGUAACGCGUCUCCGUCCUAAGGAGAAGACUGCGGGUUCGUGUCCCGUACGGCACG [C31G A57U A69C]: at most 0.5.
On to GUUCUGUUGGUGUAAUGGUAACGCCUCUCCCUCCUAAGGAGAAGCCUGCGGGUUCGAGUCCAGUACGGAUCG [C5U C11U G25C A45C C62A A70U], for which the yeast fitness turned out to be 0.611.
For the variant GUUCCGUAGGCGUAAUGGUAACGCGUCUCCCUCCUAAGGAGAAGACUGCGGGUUCGAGUCCCGUAAGGAACG [U8A C66A], the yeast fitness is 0.568.
Take GUUCCGUUGGUGUAAUGGUAACGCGUCUUCCUCCUAAGGAGAAGACUGCGGGUUCGAGCCCCGUACGGAACG [C11U C29U U59C]: the yeast fitness was at most 0.5.
As for GUUCAGUUGGCGUAAUAGUAACGCAUCUCCCUCCUAAGGAGAAGACUCCGGGUUCGAGUCCCGUACGGAACG [C5A G17A G25A G48C], the yeast fitness is at most 0.5.
As to GUUCCGUGGGCGUAAUGGUAACGCGUCUCUGUCCUAAGGAGAAGACUGCGGGUUCGAGUCCCGUAGGGAACG [U8G C30U C31G C66G], the yeast fitness is at most 0.5.
As to GUUCCGUUGGCGUAAUGGUAACGCGUUUCCCUCCUAAGGAGAAGACAGCGGGUUCGAGUCCCGUACGCAACG [C27U U47A G68C], the yeast fitness is at most 0.5.
Next, GUUCCGUUGGCGUAAGGGUAACGCGUCUCCCUCCUAAGGAGAAGACUGCGGGUUCGAGUCCCGUACGCGACG [U16G G68C A69G]: 0.556; GUUCCGUUGGCGUACUGGUAACGCGUCUCCCUCCUAAGGAGAAAACUGCGGGCUCGAGUCCCGCACGGAACG [A15C G44A U53C U64C]: at most 0.5.
For the variant GUUCCGUUGGCGUAAUGGUAACGCGUCUUCUUGCCAAGGAGAAGACUGCGGGUUCGAGUCCCGUACGGAACG [C29U C31U C33G U35C], the yeast fitness is 0.588.
Next, GCUCCGUUGGCGUAAUGGUAACGCGUCUCCCUCCUAAGGAGAAGACAGAGGGUUCGAGUCCCGUACGGAACG [U2C U47A C49A]: at most 0.5.
As for GUUCCGUUGGCGUAAUGGUAACGCGUCUCCCUCCUAAGGAGAAGAUUGCGGGUUUGAGUCCCGUACGGAACG [C46U C55U], the yeast fitness came out at 0.823.
GUUCCGUUGCCGUAAUGGUAACGCGUCUCCCUCCUAAGGAGAAGACGGCGGGUUUGAGUCCCGUACGGAGCG [G10C U47G C55U A70G]: the yeast fitness was at most 0.5.
Consider GUUCAGUUGGUGUAAUGGUACCGCGUCUCCCUCCUAAGGAGAAGACUGCGGGUUCGAGUCCCGUACGGAACG [C5A C11U A21C], for which the yeast fitness amounted to 0.654.
For the variant GUUCCGUUGGCGUAAUGGUAACGCGUCUCCCUCCUAAGGAAGAGACUGCGGGUUCGAGUCCCGUACGGAUCG [G41A A42G A70U], the yeast fitness is at most 0.5.
Consider GUUCCGUUGGCGUAAUGGUAACGCAUCUCCCUCCUAAGGAGAAGACUACGGGUUCGAGUCCCGUACGGAUCG [G25A G48A A70U], for which the yeast fitness was found to be 0.81.
